Assay results: article PMC5132082 (Clinical Pharmacology in Drug Development, 2016)
Like-named read-outs stand apart in the source and are kept apart here. Marks after values point to notes of the source that are not given here. Blank lines part the entries; values can stand above or below the compound they belong to.

Key:
[1] = cited from earlier work
[2] = type: in vivo, human; conditions: for AUC0–∞ ratio of geometric means (90%CI) / Cmax ratio of geometric means (90%CI) / CL/F ratio of geometric means (90%CI) / Vz/F ratio of geometric means (90%CI): ANOVA; for Tmax median difference (90%CI): Hodges-Lehmann estimate; for t1/2 geometric mean difference: severely renal impaired vs healthy matched
[3] = cited from earlier work; remark: listed apart in the source
[4] = type: in vivo, human; conditions: M12
Outline: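 Urine collected predose (≤60 min before dosing) and over 0‒8, 8‒24, 24‒48 and 48‒72 h postdose. M12 measured by achiral LC-MS/MS (LLOQ 5 ng/mL). Excreted amount = urine concentration × interval urine volume. Renal clearance = cumulative 72-h urinary M12 divided by plasma AUC0–72. Summarised descriptively by group.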

[5] = cited from earlier work; remark: listed apart in the source
[6] = Safety monitoring; type: in vivo, human; conditions: for subjects reporting AEs: single oral 30 mg
Outline: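 Subjects were confined from the evening before dosing through the PK sampling period. Monitoring ran throughout the study and covered adverse events, complete physical examinations, vital signs, 12-lead ECGs, clinical laboratory safety tests and prior and concomitant medications. Follow-up safety visit 11‒18 days after dosing.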

[7] = population pharmacokinetic model built in a phase 3 study; cited from earlier work
[8] = moderate and severe hepatic impairment; cited from earlier work
[9] = M12, mild renal impaired/healthy matched
[10] = M12, moderate renal impaired/healthy matched
[11] = M12, severe renal impaired/healthy matched
[12] = M12, subjects with mild renal impairment
[13] = M12, subjects with moderate renal impairment
[14] = M12, subjects with severe renal impairment
[15] = apremilast, mild renal impaired/healthy matched
[16] = apremilast, moderate renal impaired/healthy matched
[17] = apremilast, moderate renal impairment group
[18] = apremilast, severe renal impaired/healthy matched
[19] = apremilast, severe renal impairment vs healthy matched
[20] = apremilast, subjects with severe renal impairment
[21] = healthy subjects, single oral dose

SMILES: CCOc1cc(CC(=O)N[C@@H](CC(C)C)c2ccccc2N2CCCCC2)ccc1C(=O)O [repaglinide]
fraction of unchanged drug excreted through urine (fe) ([1]; healthy volunteers): < 0.1% | mean half-life increase ([1]; subjects with severe renal impairment, after 1 week of treatment): ~4 fold

AUC0–∞ ratio of geometric means (90%CI) [2, 9]: 129.6 (99.5–168.8) % | Cmax ratio of geometric means (90%CI) [2, 9]: 130.8 (91.7–186.6) % | AUC0–∞ ratio of geometric means (90%CI) [2, 10]: 161.4 (122.8–212.3) % | Cmax ratio of geometric means (90%CI) [2, 10]: 116.9 (81.9–166.8) % | Tmax median difference (90%CI) ([2]; M12, severe renal impaired vs healthy matched): 6.25 (2.975–11.0) h | AUC0–∞ ratio of geometric means (90%CI) [2, 11]: 291.7 (204.3–416.4) % | Cmax ratio of geometric means (90%CI) [2, 11]: 142.9 (106.3–192.1) % | t1/2 geometric mean difference ([2]; M12): 10.498 ^d (NC) h | AUC0–∞ higher than in healthy matched subjects [2, 12]: 29.6% | Cmax higher than in healthy matched subjects [2, 12]: 30.8% | AUC0–∞ higher than in healthy matched subjects [2, 13]: 61.4% | Cmax higher than in healthy matched subjects [2, 13]: 16.9% | Tmax delayed compared with healthy matched subjects ([2]; M12, subjects with renal impairment (severe study), P ≤ .05): ≈ 6.25 hours | increase in AUC0–∞ vs healthy matched subjects [2, 14]: 191.7% | increase in Cmax vs healthy matched subjects [2, 14]: 42.9% | geometric mean renal clearance ([4]; healthy subjects matched with subjects with mild renal impairment): 3.67 L/h | geometric mean renal clearance ([4]; healthy subjects matched with subjects with moderate renal impairment): 3.02 L/h | renal clearance decreased ([4]; subjects with mild or moderate renal impairment): ≈ 40% | geometric mean renal clearance ([4]; subjects with mild renal impairment, urine 0-72 h / plasma AUC 0-72 h): 2.35 L/h | geometric mean renal clearance ([4]; subjects with moderate renal impairment): 1.84 L/h
SMILES: CCOc1cc([C@@H](CS(C)(=O)=O)N2C(=O)c3cccc(NC(C)=O)c3C2=O)ccc1O[C@@H]1O[C@H](C(=O)O)[C@@H](O)[C@H](O)[C@H]1O [M12, O‐desmethyl apremilast glucuronide]
pharmacological activity [3]: pharmacologically inactive | share of the circulating radioactivity ([5]; after a single oral dose of [14C]apremilast): 39%

SMILES: CCOc1cc([C@@H](CS(C)(=O)=O)N2C(=O)c3cccc(NC(C)=O)c3C2=O)ccc1OC [apremilast]
deaths or AEs leading to discontinuation ([6]; both studies): No deaths or AEs leading to discontinuation occurred | overall safety finding ([6]; both studies, single oral 30-mg dose): no unexpected AEs or safety signals | subjects with AEs considered possibly related to study medication or procedures ([6]; healthy matched group of severe study): 2 | subjects reporting AEs ([6]; healthy matched group of severe study (n = 8)): 2 | subjects with AEs suspected to be related to study medication or procedures ([6]; healthy matched groups of mild and moderate study): 3 | subjects reporting AEs ([6]; healthy matched groups of mild and moderate study (n = 16)): 5 | subjects with AEs suspected to be related to study medication or procedures ([6]; mild renal impairment group): 2 | subjects reporting AEs ([6]; mild renal impairment group (n = 8)): 2 | subjects with AEs suspected to be related to study medication or procedures ([6]; moderate renal impairment group): 1 | subjects reporting AEs ([6]; moderate renal impairment group (n = 8)): 2 | subjects with AEs considered possibly related to study medication or procedures ([6]; severe renal impairment group): 3 | subjects reporting AEs ([6]; severe renal impairment group (n = 8)): 4 | Tmax median difference (90%CI) ([2]; apremilast, mild renal impaired vs healthy matched): 0.0 (‐1.00 to 1.00) P > .9999 h | AUC0–∞ ratio of geometric means (90%CI) [2, 15]: 85.9 (65.8–112.0) % | CL/F ratio of geometric means (90%CI) [2, 15]: 116.5 (89.3–151.9) % | Cmax ratio of geometric means (90%CI) [2, 15]: 106.2 (84.7–133.1) % | Vz/F ratio of geometric means (90%CI) [2, 15]: 120.4 (92.2–157.2) % | Tmax median difference (90%CI) ([2]; apremilast, moderate renal impaired vs healthy matched): 1.0 (‐0.50 to 2.50) P = .25 h | AUC0–∞ ratio of geometric means (90%CI) [2, 16]: 122.1 (93.6–159.3) % | CL/F ratio of geometric means (90%CI) [2, 16]: 81.9 (62.8–106.8) % | Cmax ratio of geometric means (90%CI) [2, 16]: 87.5 (69.8–109.7) % | Vz/F ratio of geometric means (90%CI) [2, 16]: 103.2 (79.0–134.8) % | AUC0–∞ higher relative to healthy matched subjects [2, 17]: ≈ 22% | Cmax lower relative to healthy matched subjects [2, 17]: ≈ 13% | Tmax median difference (90%CI) ([2]; apremilast, severe renal impaired vs healthy matched): 0.00 (‐1.5 to 1.5) P > .9999 h | Vz/F ratio of geometric means ([2]; apremilast, severe renal impaired/healthy matched, 90%CI not calculated): 67.35 (NC) % | AUC0–∞ ratio of geometric means (90%CI) [2, 18]: 188.5 (132.5–268.0) % | CL/F ratio of geometric means (90%CI) [2, 18]: 53.10 (37.3–75.4) % | Cmax ratio of geometric means (90%CI) [2, 18]: 141.6 (102.9–194.8) % | VZ/F decreased [2, 19]: ~32.7% | t1/2 prolonged [2, 19]: ≈ 27% | t1/2 geometric mean difference ([2]; apremilast): 2.485 ^d (NC) h | AUC0–∞ higher compared with healthy matched subjects [2, 20]: 88.5% and ≈ 89% | Cmax higher compared with healthy matched subjects [2, 20]: 41.6% | apparent clearance relative to that of healthy matched subjects [2, 20]: ≈ 53% | disease effect of PsA: slower clearance [7]: ≈ 36% | absolute bioavailability [5, 21]: ≈ 73% | given dose excreted in urine unchanged [5, 21]: ≈ 3% | effect of hepatic impairment on pharmacokinetic profile [8]: largely unaffected
